E-sel inducer = induces E-selectin expression in human endothelial cells; HUVEC E-selectin immunofluorescence imaging; normalized: neutral wells 0, TNF-alpha wells 100; 260,000 tested, 0.37% active; activation, % at 7.58 µM;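 active means mean E-selectin-positive cell signal at least 10% of the positive control, reached in at least 60% of replicates, without over 20% cell loss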
Target sequence (P16581 whole entry, looked up): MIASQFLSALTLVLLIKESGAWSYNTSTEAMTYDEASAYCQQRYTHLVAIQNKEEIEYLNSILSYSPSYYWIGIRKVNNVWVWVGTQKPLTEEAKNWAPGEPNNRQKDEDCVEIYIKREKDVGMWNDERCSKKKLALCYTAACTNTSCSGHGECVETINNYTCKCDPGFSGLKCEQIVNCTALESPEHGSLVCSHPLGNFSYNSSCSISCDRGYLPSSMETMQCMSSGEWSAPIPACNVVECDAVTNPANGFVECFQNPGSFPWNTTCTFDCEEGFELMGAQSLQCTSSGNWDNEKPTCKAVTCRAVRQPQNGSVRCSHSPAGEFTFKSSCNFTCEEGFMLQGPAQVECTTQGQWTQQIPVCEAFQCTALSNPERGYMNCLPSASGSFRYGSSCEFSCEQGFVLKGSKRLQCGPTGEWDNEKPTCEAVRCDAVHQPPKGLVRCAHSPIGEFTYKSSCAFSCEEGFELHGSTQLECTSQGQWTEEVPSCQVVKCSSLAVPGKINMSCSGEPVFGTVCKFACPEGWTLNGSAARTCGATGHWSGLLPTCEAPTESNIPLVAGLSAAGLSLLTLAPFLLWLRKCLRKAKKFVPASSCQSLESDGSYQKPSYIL
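Assay system: HUVEC primary endothelial cells. Input: 3,000 HUVEC seeded per well. Doses: one compound dose added by pin transfer. Read-out basis: % PE-positive cells. Benchmarks: TNF-alpha high, DMSO low. Detection: immunofluorescence imaging. Buffer or medium: EGM-2, gelatin.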
EWS-Fli inh = blocks EWS/Fli oncoprotein-driven transcription. AID 651661. 350,000 tested, 0.67% active. inhibition, % at 12.6 µM. A673 NR0B1-luciferase reporter, viability-normalised;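 active means mean inhibition of at least 50% after viability correction, with every replicate also passing that limit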;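 further: firefly luciferase signal divided by Alamar Blue viability fluorescence both relative to DMSO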
LGR2 antag = Drosophila LGR2 receptor signaling inhibition; HEK293 LGR2, CRE-luciferase, bursicon-stimulated, 4 h; 380,000 tested, 0.35% active; inhibition, % at 9.99 µM;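 active means drop in luminescence signal, shown as inhibition above about 50% in the replicate tests, limit read from the data, passing the limit was not always enough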;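 further: agonist challenge used bursicon conditioned medium at about half maximal strength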
rRNA inh HTS = inhibitors of bacterial rRNA selective over humanized ribosomes | GFP signal change (wild-type ribosome), % (test concentration not listed) | 350,000 tested, 1.6% active | AID 720706 | E. coli WT GFP vs humanized-ribosome RFP mutants, fluorescence, 24 h; active compounds read low; DMSO median 0, no signal -100;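 active means significant combined selectivity score with lowered wild-type GFP, culture density cut under 30%, mutant RFP and density less affected; inactive means any of these conditions unmet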
A number is an active result; i = inactive; ? = inconclusive; nt = no result shown. Shown are actives, neighbours in structure and some others; about 2.4% of the full set was active somewhere.

SMILES | E-sel inducer | EWS-Fli inh | LGR2 antag | rRNA inh HTS
Cc1cc(NC(=O)NC(=O)c2ccccc2NC(=O)CN)ccc1Oc1ncc(Br)cn1 | i | i | nt | nt
O=C(CCCN1C(=O)/C(=C\c2ccccc2)SC1=S)N1CCOCC1 | i | i | i | -21.1
COC(=O)c1ccccc1NC(=O)c1ccc2c(c1)CC(C)O2 (stereo not given) | i | i | i | -29
COc1ccc(CNC(=O)CN(C(=O)c2csnn2)c2ccc3c(c2)OCCO3)cc1 | i | i | i | i
COC(=O)CCC(=O)N(CCN(Cc1ccccc1)C(=O)CCC(=O)OC)Cc1ccccc1 | nt | i | nt | -16
CCOc1ccccc1N(CC(=O)Nc1ccccc1F)S(=O)(=O)c1ccccc1 | i | i | i | -19
O=C(CCCN1C(=O)/C(=C/c2ccccc2Cl)SC1=S)NNC(=O)c1ccccc1 | i | i | i | i
O=C(O)c1ccc(C2NCC(c3ccccc3Cl)c3c2[nH]c2ccccc32)cc1 (stereo not given) | i | i | i | -37
O=S(=O)(c1cnc(Cl)c(Cl)c1)N1CCc2ccccc21 | nt | i | i | -33
C[C@H]1CN([C@@H](C)CO)C(=O)c2cc(NS(=O)(=O)c3ccc(Cl)cc3)ccc2O[C@H]1CN(C)C(=O)Nc1ccc(C(F)(F)F)cc1 | i | i | i | i
COc1cc(OC)c2c(-c3cccc(-c4ccc(NC(C)=O)cc4)c3)cc(=O)oc2c1 | nt | i | i | i
COc1ccc(C(=O)Nc2ccc3ncccc3c2)cc1 | i | 58 | 59 | i
COc1cccc(C(C)NC(=S)NCc2ccc(Cl)cc2)c1 (stereo not given) | nt | i | i | -23.5
O=C(C[C@@H]1CC[C@@H](NC(=O)Nc2ccccc2F)[C@H](CO)O1)NCc1ccc(-c2ccccc2)cc1 | i | i | i | i
COc1ccc(S(=O)(=O)N2CC(=O)Nc3ccccc32)cc1Cl | i | i | i | -32.9
COc1ccc(C2NN=C(c3c[nH]c4ccccc34)C2O)cc1 (stereo not given) | nt | i | i | i
C=CCn1c(COc2ccccc2)nc2ccccc21 | nt | i | i | -27
CCNC(=O)C[C@@H]1CC[C@@H]2[C@@H](COc3ccc(NC(=O)Nc4ccc(F)cc4)cc3C(=O)N2C)O1 | i | i | i | i
Cc1nc2c(C)cccc2c(SC(=N)N)c1CC=C(Cl)Cl | i | i | nt | -20.9
C/C(=N\N=C(/N)SC1CC(=O)N(c2ccc(Br)cc2)C1=O)c1cccs1 (stereo not given) | nt | i | i | i
CCC(=O)N(C)C[C@H]1Oc2ncc(Br)cc2C(=O)N([C@@H](C)CO)C[C@@H]1C | 73 | i | i | i
O=C(C1=NN[C@@H]2C(=O)N(c3ccccc3C(F)(F)F)C(=O)[C@H]12)c1cnccn1 | 27 | i | i | i
COc1ccc(S(=O)(=O)N(C)C[C@H]2Oc3ccc(NC(=O)CCCN(C)C)cc3C(=O)N([C@H](C)CO)C[C@@H]2C)cc1 | i | i | i | i
COc1ccc(N2CCN(C(=O)CCc3c[nH]c4ccccc34)CC2)cc1 | nt | i | nt | i
O=C(NNc1nc2cc3c(cc2s1)OCCO3)c1ccccc1 | i | i | i | -27
SMILES | E-sel inducer | EWS-Fli inh | LGR2 antag | rRNA inh HTS
O=C(CN(C(=O)c1csnn1)c1ccc2c(c1)OCCO2)NCc1ccc(F)cc1 | 39 | i | i | i
O=C(Nc1ccc2ccccc2c1)c1ccccc1F | nt | i | 52 | i
Cc1nc(-c2ccc(NC(=O)C(C)(C)C)cc2)c(-c2ccccc2)o1 | ? | i | i | i
CCOC(=O)C1CCCN(Cc2cccc(Oc3ccccc3)c2)C1 (stereo not given) | i | i | i | i
O=C(C1CCC1)N1CC2(C1)[C@H](c1ccccc1)[C@H](CO)N2CCC(F)(F)F | i | i | i | i
Cc1ccc(N/C(N)=N/c2nc(C)cc(N3CCCCC3)n2)c(C)c1 | i | i | 67 | i
O=C(NCCCCc1ccccc1)c1ccccc1Br | nt | i | i | -36.2
CCOc1cc(/C=C/C(=O)OCC(=O)NC2CCS(=O)(=O)C2)ccc1OCc1ccccc1 (stereo not given) | nt | i | i | -28.4
CCOc1ccccc1NC(=O)N1CCC(NC(=O)c2cccc(C)c2)CC1 | i | nt | nt | nt
C[C@@H]1CCCCO[C@@H](CN(C)Cc2ccc(C(F)(F)F)cc2)[C@H](C)CN([C@@H](C)CO)C(=O)c2cc(NS(=O)(=O)c3ccccc3)ccc2O1 | i | 66.0 | i | i
COc1ccc(/C=N/Nc2nc3ccccc3[nH]2)c(OC)c1OC | nt | i | i | -27.4
O=C(COC(=O)/C=C/c1ccc(F)cc1)Nc1ccc(Cl)cn1 | nt | i | i | i
Cc1[nH]c2ccccc2c1/C=N/NC(=O)c1cc(-c2ccccc2)n[nH]1 | i | i | i | -23
COCCNC(=O)C[C@H]1CC[C@H]2[C@@H](COC[C@@H](O)CN2S(=O)(=O)c2ccccc2C)O1 | i | i | i | i
O=C1NC(=O)C(=Cc2ccccc2)N1 | i | i | i | i
COc1ccc(C(CCNCc2ccc(N(C)C)cc2)C(C)C)cc1 (stereo not given) | i | i | nt | nt
O=C(Cc1cccnc1)N1CC(=O)N2[C@H](C1)[C@@H](c1ccc(-c3cccc(F)c3)cc1)[C@@H]2CO | nt | nt | nt | i
COc1ccc(S(=O)(=O)N(CC(=O)NC2CCCC2)c2ccccc2OC)cc1 | nt | i | i | -29
CCc1cccc(C)c1N=Cc1c(O)c2ccccc2oc1=O | nt | i | i | -24.1
CCCc1c(C(=O)NNc2ccccc2OC)cnn1-c1ccccc1 | i | i | i | -23
Cc1ccccc1OCC(O)CNC1CCC(NCC(O)COc2ccccc2C)CC1 (stereo not given) | i | 69 | i | i
O=C(Cc1ccc(Cl)cc1)Nc1cc(S(=O)(=O)N2CCOCC2)ccc1N1CCCC1 | i | i | i | -26
C[C@@H]1CCCCO[C@H](CN(C)C(=O)CCCN(C)C)[C@H](C)CN([C@@H](C)CO)C(=O)c2cc(NC(=O)Nc3ccc(F)cc3)ccc2O1 | i | i | i | i
N#C[C@@H]1[C@@H](c2ccccc2-c2ccccc2)[C@H](CO)N1C(=O)Cc1ccncc1 | i | i | i | i
